Measured values published in ChEMBL document CHEMBL2034908, “Isoxazolo(aza)naphthoquinones: a new class of cytotoxic Hsp90 inhibitors” (Eur J Med Chem, 2012).
Active and inactive are the calls of the source. No cut-off for these calls is given here.

How the values were obtained:
[1] = tested on: A-431; assay: Cytotoxicity against human A431 cells after 72 hrs; format: functional, cell-based; details: A-431, 72 h
[2] = Binding affinity to Hsp90 after 4 hrs by GM-FITC based fluorescence polarization assay
Outline: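 Commercial Hsp90 at 30 nM was mixed with GM-FITC tracer at 5 nM and serially diluted compound. Buffer: 20 mM HEPES(K) pH 7.3, 50 mM KCl, 5 mM MgCl2, 20 mM Na2MoO4, 0.01% NP40, with fresh 0.1 mg/ml bovine gamma globulin and 2 mM DTT. Shaken 4 h at 4 °C, then FP read in mP. IC50 is the concentration displacing 50% of tracer, from triplicate wells by nonlinear least-squares fit.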

[3] = Cytotoxicity against human STO cells after 72 hrs; format: functional, cell-based
Outline: (§1)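 Compounds were dissolved fresh in DMSO and diluted in culture medium. Cells were exposed for 72 h at 37 °C in medium with 10% heat-inactivated FBS under 5% CO2. IC50 reported ± SD. STO cells were grown in 50/50 DMEM-Ham's F12 with 10% FBS and 2 mM L-Gln.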

[4] = tested on: NCI-H460; assay: Cytotoxicity against human NCI-H460 cells after 72 hrs; format: functional, cell-based; details: NCI-H460, 72 h; outline: as §1
[5] = tested on: NCI-H460; assay: Cytotoxicity against human NCI-H460 cells at >1 uM after 72 hrs; format: functional
[6] = target: T1, Heat shock protein HSP90 (Homo sapiens) (UniProt P07900+P08238); assay: Inhibition of Hsp90 in human A431 cells assessed as down-regulation of Raf expression at 22 nM after 24 hrs by Western blotting analysis; format: cell-based; details: A-431
Outline: (§2)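 Cells were treated 24 h with drug freshly made in DMSO and diluted in medium with 10% FBS. Where a single level was used, it was 22 nM. Lysates: cells rinsed twice in ice-cold PBS with 0.1 mM orthovanadate, then lysed in hot sample buffer. Protein was quantified by BCA, run on SDS-PAGE and blotted to nitrocellulose. Detection used HRP secondary antibodies and chemiluminescence, with actin as loading control.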

[7] = target: T1, Heat shock protein HSP90 (Homo sapiens); assay: Inhibition of Hsp90 in human STO cells assessed as down-regulation of Cdk4 expression at 22 nM after 24 hrs by Western blotting analysis; format: cell-based; outline: as §2
[8] = target: T1, Heat shock protein HSP90 (Homo sapiens); assay: Inhibition of Hsp90 in human A431 cells assessed as down-regulation of Cdk4 expression at 22 nM after 24 hrs by Western blotting analysis; format: cell-based; details: A-431; outline: as §2
[9] = tested on: A-431; assay: Antitumor activity against human A431 cells xenografted in athymic nude Swiss mouse assessed as tumor growth inhibition at 10 mg/kg, po qd for 4 days per week for 3 weeks; format: functional; details: read-out: GI
Outline: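 Female athymic Swiss nude mice, 8–10 weeks old, bearing A431 squamous carcinoma xenografts. Drug dissolved in physiologic saline and given orally at 10 mg/kg, qdx4d/week for 3 weeks. Dosing started when tumours were just palpable. Tumour growth inhibition was assessed.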

[10] = target: T1, Heat shock protein HSP90 (Homo sapiens); assay: Inhibition of Hsp90 in human A431 cells assessed as up-regulation of Hsp70 in human A431 cells after 24 hrs by Western blotting analysis; format: cell-based; details: A-431; outline: as §2
[11] = target: T1, Heat shock protein HSP90 (Homo sapiens); assay: Inhibition of Hsp90 in human STO cells assessed as down-regulation of survivin expression at 22 nM after 24 hrs by Western blotting analysis; format: cell-based; outline: as §2
[12] = target: T1, Heat shock protein HSP90 (Homo sapiens); assay: Inhibition of Hsp90 in human STO cells assessed as down-regulation of Raf expression at 22 nM after 24 hrs by Western blotting analysis; format: cell-based; outline: as §2
[13] = target: T1, Heat shock protein HSP90 (Homo sapiens); assay: Inhibition of Hsp90 in human A431 cells assessed as down-regulation of survivin expression at 22 nM after 24 hrs by Western blotting analysis; format: cell-based; details: A-431; outline: as §2
[14] = target: T1, Heat shock protein HSP90 (Homo sapiens); assay: Inhibition of Hsp90 in human A431 cells assessed as down-regulation of EGFR expression at 22 nM after 24 hrs by Western blotting analysis; format: cell-based; details: A-431; outline: as §2
[15] = target: T1, Heat shock protein HSP90 (Homo sapiens); assay: Inhibition of Hsp90 in human A431 cells assessed as down-regulation of survivin expression after 24 hrs by Western blotting analysis; format: cell-based; details: A-431; outline: as §2
[16] = target: T1, Heat shock protein HSP90 (Homo sapiens); assay: Inhibition of Hsp90 in human A431 cells assessed as down-regulation of Cdk4 expression after 24 hrs by Western blotting analysis; format: cell-based; details: A-431; outline: as §2
[17] = target: T1, Heat shock protein HSP90 (Homo sapiens); assay: Inhibition of Hsp90 in human A431 cells assessed as down-regulation of EGFR expression after 24 hrs by Western blotting analysis; format: cell-based; details: A-431; outline: as §2
[18] = target: T1, Heat shock protein HSP90 (Homo sapiens); assay: Inhibition of Hsp90 in human A431 cells assessed as down-regulation of Akt expression after 24 hrs by Western blotting analysis; format: cell-based; details: A-431; outline: as §2

Compound | IC50 [2] | pIC50 [2] | IC50 [1] | IC50 [3] | IC50 [4] | further results
O=C1c2ccccc2C(=O)c2c(-c3ccccn3)noc21 | 1.06 µM | 5.97 | 0.34 µM | 0.02 µM | 1 µM | 
O=C1c2ccccc2C(=O)c2c(-c3ccc[n+](Cc4ccccc4)c3)noc21.[Br-] | 0.77 µM | 6.11 | 0.02 µM | 0.01 µM | 0.021 µM | 
O=C1c2ccccc2C(=O)c2c(/C=C/c3ccccc3)noc21 | > 100 µM |  | 0.32 µM | 0.12 µM | > 1 µM | Activity [5]: 40%
CC(=O)Oc1c2ccccc2c(OC(C)=O)c2c(-c3ccc(F)cc3)noc12 | > 100 µM |  | 0.69 µM | 0.67 µM | > 1 µM | 
O=C1c2ccccc2C(=O)c2c(-c3ccccc3O)noc21 | 1.55 µM | 5.81 | 3.4 µM | 3.4 µM | > 1 µM | 
O=C1c2ccccc2C(=O)c2c(-c3ccc4[nH]ccc4c3)noc21 | > 100 µM | 5.71 | 0.32 µM | 0.32 µM | 0.3 µM | 
COc1cc(O)c(-c2noc3c2C(=O)c2ccccc2C3=O)cc1Cl | > 100 µM |  | 2.98 µM | 0.3 µM | > 1 µM | 
O=C1c2ccccc2C(=O)c2c(-c3cc(Cl)c(O)cc3O)noc21 | 4.2 µM | 5.38 | 23 µM | 1 µM | > 1 µM | 
CC(=O)Oc1cccc2c1C(=O)c1c(-c3ccc(F)cc3)noc1C2=O | 1.94 µM |  | 0.27 µM | 1.05 µM | 0.078 µM | 
COc1ccc(-c2noc3c2C(=O)c2ccccc2C3=O)cc1 | 5.84 µM |  | 0.35 µM | 0.16 µM | 0.65 µM | 
COc1cccc2c1C(=O)c1c(-c3ccncc3)noc1C2=O | 1.9 µM | 5.72 | 0.33 µM | 0.261 µM | 0.88 µM | 
Cl.O=C1c2ccccc2C(=O)c2c(-c3ccc(OCCN4CCOCC4)cc3)noc21 | 1.2 µM | 5.92 | 0.44 µM | 1.13 µM | 0.866 µM | 
O=C1c2ccccc2C(=O)c2c(-c3cccc[n+]3Cc3ccccc3)noc21.[Br-] | 200 µM | 3.7 | 2.24 µM | 2.24 µM | > 1 µM | 
O=C1c2ccccc2C(=O)c2c(-c3ccc(F)cc3)noc21 | 200 µM | 3.7 | 0.26 µM | 0.02 µM | 0.35 µM | 
COc1cc(OC)c(-c2noc3c2C(=O)c2ccccc2C3=O)cc1Cl | > 100 µM |  | 1.4 µM | 0.135 µM | 0.88 µM | 
O=C1c2ccncc2C(=O)c2c(-c3ccc(F)cc3)noc21 | 5.6 µM | 5.25 | 0.004 µM | 0.004 µM | 0.183 µM | 
O=C1c2cccc(O)c2C(=O)c2c(-c3ccncc3)noc21 | > 100 µM |  | 0.068 µM | 0.103 µM | 0.88 µM | 
COc1ccc(-c2noc3c2C(=O)c2cnccc2C3=O)cc1 | 1.6 µM | 5.61 | 0.098 µM | 0.092 µM | 0.446 µM | 
COc1ccccc1-c1noc2c1C(=O)c1ccccc1C2=O | 200 µM | 3.7 | 0.13 µM | 0.66 µM | 0.29 µM | 
O=C1c2ccccc2C(=O)c2c(-c3ccc(O)cc3)noc21 | > 100 µM |  | 0.21 µM | 0.46 µM | 0.51 µM | 
COc1ccc(-c2noc3c(OC(C)=O)c4ccccc4c(OC(C)=O)c23)cc1 | > 100 µM |  | 1.3 µM | 1 µM | > 1 µM | Activity [5]: 39%
O=C1c2ccccc2C(=O)c2c(-c3cc[n+](Cc4cnccn4)cc3)noc21.[Br-] | 0.68 µM | 6.17 | 0.052 µM | 0.22 µM | 0.017 µM | 
C=CCNC1=C2C[C@@H](C)C[C@H](OC)[C@H](O)[C@@H](C)/C=C(\C)[C@H](OC(N)=O)[C@@H](OC)/C=C\C=C(/C)C(=O)NC(=CC1=O)C2=O [TANESPIMYCIN] | 1.09 µM |  | 0.069 µM |  | 0.01 µM | 
O=C1c2ccccc2C(=O)c2c(-c3ccccc3)noc21 | 7.85 µM | 5.11 | 0.12 µM | 0.02 µM | 0.12 µM | 

These reach a lower IC50 [2]. Values come first.

IC50 [2] | pIC50 [2] | Compound | IC50 [1] | IC50 [3] | IC50 [4] | further results
0.54 µM | 6.27 | O=C1c2ccccc2C(=O)c2c(-c3cccnc3)noc21 | 0.043 µM | 0.04 µM | 0.062 µM | 
0.12 µM | 6.92 | O=C1c2ccncc2C(=O)c2c(-c3ccncc3)noc21 | 0.0085 µM | 0.06 µM | 0.085 µM | 
0.034 µM | 7.47 | O=C1c2ccccc2C(=O)c2c(-c3cc[n+](Cc4ccccc4)cc3)noc21.[Br-] | 0.0016 µM | 0.0022 µM | 0.018 µM | inhibition [6]: Active; inhibition [7]: Active; inhibition [8]: Active; inhibition in vivo at 10 mg/kg [9]: 50%; inhibition [10]: Dose-dependent effect; inhibition [11]: Active; inhibition [12]: Active; inhibition [13]: Active; inhibition [14]: Active
0.031 µM | 7.51 | CC(=O)Oc1cccc2c1C(=O)c1c(-c3cc[n+](Cc4ccccc4)cc3)noc1C2=O.[Br-] | 3.96 µM | 3.96 µM | > 1 µM | Activity [5]: 32%
0.51 µM | 6.29 | O=C1c2ccccc2C(=O)c2c(-c3ccc[n+](Cc4cnccn4)c3)noc21.[Br-] | 0.042 µM | 0.11 µM | 0.046 µM | 
0.34 µM | 6.47 | COc1cccc2c1C(=O)c1c(-c3cc[n+](Cc4ccccc4)cc3)noc1C2=O.[Br-] | 0.168 µM | 0.168 µM | 0.18 µM | 
0.29 µM | 6.54 | O=C1c2cccc(O)c2C(=O)c2c(-c3ccc(F)cc3)noc21 | 0.29 µM | 0.61 µM | 0.124 µM | 
0.63 µM | 6.2 | C[n+]1ccc(-c2noc3c2C(=O)c2ccccc2C3=O)cc1.[I-] | 0.48 µM | 1.2 µM | 0.33 µM | 
0.098 µM | 7.01 | O=C1c2cccc(O)c2C(=O)c2c(-c3cc[n+](Cc4ccccc4)cc3)noc21.[Br-] | 21.6 µM | 21.6 µM | 0.88 µM | 
< 0.005 µM | 8.47 | Cl.O=C1c2ccncc2C(=O)c2c(-c3ccc(OCCN4CCOCC4)cc3)noc21 | 0.02 µM | 0.054 µM | 0.041 µM | inhibition [15]: Dose-dependent effect; inhibition [16]: Dose-dependent effect; inhibition [10]: Dose-dependent effect; inhibition [17]: Dose-dependent effect; inhibition [18]: Dose-dependent effect
0.084 µM | 7.08 | CC(=O)Oc1cccc2c1C(=O)c1c(-c3ccncc3)noc1C2=O | 0.06 µM | 0.15 µM | 0.15 µM | 
0.39 µM | 6.41 | O=C1c2ccccc2C(=O)c2c(-c3ccncc3)noc21 | 0.056 µM | 0.011 µM | 0.14 µM | 
